Measurements: ChEMBL document CHEMBL5512642, “Novel triterpenoid pyrones, phthalimides and phthalates are selectively cytotoxic in CCRF-CEM cancer cells - Synthesis, potency, and mitochondrial mechanism of action” (Eur J Med Chem, 2024)
Activity calls are given as the source filed them. The calls are words filed in the database; no cut-off is given here.

Columns and labels:
[1] = system: HCT-116; experiment: Cytotoxicity against human HCT-116 cells assessed as reduction in cell viability incubated for 72 hrs by MTS assay; assay type: functional, cell-based; details: HCT-116, 72 h
[2] = Metabolic stability in human liver microsomes assessed as compound remaining at measured at 15 mins in presence of NADPH by RF-MS analysis; assay type: ADME, Microsome; details: read-out: Stability
In short: (§1)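 Human liver microsomes with NADPH cofactor to assess phase I oxidation. Compound remaining sampled at 15, 30 and 60 min; intrinsic clearance derived and categorized. Run in triplicate.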

[3] = system: CCRF-CEM; experiment: Induction of apoptosis in human CCRF-CEM cells assessed as necrotic cells at 5 time IC50 incubated for 24 hrs by Annexin V and propidium iodide staining based flow cytometry analysis (reference value: 0.; assay type: functional
[4] = system: U2OS; experiment: Cytotoxicity against human U2OS cells assessed as reduction in cell viability incubated for 72 hrs by MTS assay; assay type: functional, cell-based
[5] = Metabolic stability in human liver microsomes assessed as compound remaining at measured at 30 mins in presence of NADPH by RF-MS analysis; assay type: ADME, Microsome; details: read-out: Stability; in short: as §1
[6] = Cytotoxicity against human MRC5 cells assessed as reduction in cell viability incubated for 72 hrs by MTS assay; assay type: toxicity, cell-based
[7] = system: CCRF-CEM; experiment: Induction of apoptosis in human CCRF-CEM cells assessed as reduction in Bcl-XL expression at 5 time of IC50 incubated for 24 hrs by Western blot analysis; assay type: functional, cell-based
In short: (§2)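 Lysate 20 µg protein per lane on SDS-PAGE, transferred to nitrocellulose, blocked in 5% BSA/TBS-Tween. Probed overnight at 4 °C with anti-caspase-3, Bcl-2, Bcl-XL, β-actin, then HRP secondary 1 h. ECL chemiluminescence detection.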

[8] = system: CEM-DNR; experiment: Cytotoxicity against human CEM-DNR cells assessed as reduction in cell viability incubated for 72 hrs by MTS assay; assay type: functional, cell-based
[9] = system: CCRF-CEM; experiment: Antiproliferative activity against human CCRF-CEM cells assessed as inhibition of RNA synthesis at 5 time of IC50 by BrdU incorporation assay; assay type: functional, cell-based; details: in the assay text read “BrU incorporation assay” for “BrdU incorporation assay”
In short: (§3)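 Mitotic fraction scored with the pH3 Ser10 marker and DNA synthesis with BrdU incorporation. For transcription, cells received a short BrU pulse after the 24 h pre-incubation. Read by flow cytometry against untreated cells.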

[10] = Stability in human plasma assessed as compound remaining measured 120 mins by RF-MS analysis; assay type: ADME, cell-free; details: read-out: Stability
In short: (§4)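 Compounds incubated in human plasma in vitro for up to 2 h. Percent remaining sampled at 15, 30, 60 and 120 min. Run in triplicate.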

[11] = Apparent permeability of the compound in human Caco-2 cells; assay type: ADME, cell-based
In short: (§5)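 Caco-2 and MDCK-MDR1 monolayers; transport measured in both directions, apical→basolateral and basolateral→apical. Efflux ratio taken from the two directions; ER > 2 counted as active efflux. Compound recovery reported. Cell-based permeability runs done in duplicate.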

[12] = Metabolic stability in human liver microsomes assessed as compound remaining at measured at 60 mins in presence of NADPH by RF-MS analysis; assay type: ADME, Microsome; details: read-out: Stability; in short: as §1
[13] = Apparent permeability of the compound in MDCK-MDR1 cells at 10 uM incubated for 1 hr by RF-MS analysis; assay type: ADME, cell-based, Canis lupus familiaris; details: dog; in short: as §5
[14] = Stability in human plasma assessed as compound remaining measured 60 mins by RF-MS analysis; assay type: ADME, cell-free; details: read-out: Stability; in short: as §4
[15] = system: CCRF-CEM; experiment: Induction of apoptosis in human CCRF-CEM cells assessed as viable cells at 1 time IC50 incubated for 24 hrs by Annexin V and propidium iodide staining based flow cytometry analysis (reference value: 98%); assay type: functional
[16] = system: HCT 116 TP53(-/-); experiment: Cytotoxicity against human HCT116-p53-null cells assessed as reduction in cell viability incubated for 72 hrs by MTS assay; assay type: functional, cell-based
[17] = Cytotoxicity against human BJ cells assessed as reduction in cell viability incubated for 72 hrs by MTS assay; assay type: toxicity, cell-based
[18] = Apparent permeability of the compound across apical to basolateral side in human Caco-2 cells assessed as compound recovery; assay type: ADME, cell-based; details: read-out: Activity; in short: as §5
[19] = system: CCRF-CEM; experiment: Induction of apoptosis in human CCRF-CEM cells assessed as reduction in Bcl-2 expression at 5 time of IC50 incubated for 24 hrs by Western blot analysis; assay type: functional, cell-based; in short: as §2
[20] = system: CCRF-CEM; experiment: Cytotoxicity against human CCRF-CEM cells assessed as reduction in cell viability incubated for 72 hrs by MTS assay; assay type: functional, cell-based
[21] = system: CCRF-CEM; experiment: Induction of apoptosis in human CCRF-CEM cells assessed as necrotic cells at 1 time IC50 incubated for 24 hrs by Annexin V and propidium iodide staining based flow cytometry analysis (reference value: 0.1%); assay type: functional
[22] = system: CCRF-CEM; experiment: Antimitotic activity against human CCRF-CEM cells assessed as decrease in cell division at 5 times of IC50; assay type: functional, cell-based; in short: as §3
[23] = system: CCRF-CEM; experiment: Induction of apoptosis in human CCRF-CEM cells assessed as reduction in caspase-3 expression at 5 time of IC50 incubated for 24 hrs by Western blot analysis; assay type: functional, cell-based; in short: as §2
[24] = Cytotoxicity against human K562-Tax cells assessed as reduction in cell viability incubated for 72 hrs by MTS assay; assay type: functional, cell-based
[25] = system: CCRF-CEM; experiment: Induction of mitochondrial membrane potential loss in human CCRF-CEM cells assessed as cells with depolarized mitochondria (P2 gate) by measuring green fluorescence intensity at 1 time IC50 incubated for 24 hrs by JC-1 staining based flow cytometry (reference value: 2.1%)
[26] = Plasma protein binding in human assessed as fraction bound at 10 uM by rapid equilibrium dialysis based RF-MS analysis; assay type: ADME, cell-free; details: read-out: PPB (converted)
In short: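 Human plasma protein binding measured by equilibrium dialysis and reported as percent fraction bound. Run in triplicate.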

[27] = Efflux ratio of apparent permeability across basolateral to apical side over apical to basolateral side in MDCK-MDR1 cells; assay type: ADME, cell-based, Canis lupus familiaris; details: dog; in short: as §5
[28] = system: CCRF-CEM; experiment: Induction of apoptosis in human CCRF-CEM cells assessed as late apoptotic cells at 5 time IC50 incubated for 24 hrs by Annexin V and propidium iodide staining based flow cytometry analysis (reference value: 0.5%); assay type: functional
[29] = system: CCRF-CEM; experiment: Induction of apoptosis in human CCRF-CEM cells assessed as late apoptotic cells at 1 time IC50 incubated for 24 hrs by Annexin V and propidium iodide staining based flow cytometry analysis (reference value: 0.5%); assay type: functional
[30] = system: CCRF-CEM; experiment: Induction of mitochondrial membrane potential loss in human CCRF-CEM cells assessed as cells with depolarized mitochondria (P2 gate) by measuring green fluorescence intensity at 5 time IC50 incubated for 24 hrs by JC-1 staining based flow cytometry (reference value: 2.1%)
[31] = system: A549; experiment: Cytotoxicity against human A549 cells assessed as reduction in cell viability incubated for 72 hrs by MTS assay; assay type: functional, cell-based; details: A549, 72 h
[32] = system: K562; experiment: Cytotoxicity against human K562 cells assessed as reduction in cell viability incubated for 72 hrs by MTS assay; assay type: functional, cell-based; details: K562, 72 h
[33] = system: CCRF-CEM; experiment: Induction of apoptosis in human CCRF-CEM cells assessed as early apoptotic cells at 1 time IC50 incubated for 24 hrs by Annexin V and propidium iodide staining based flow cytometry analysis (reference value: 1.4%); assay type: functional
[34] = Efflux ratio of apparent permeability across basolateral to apical side over apical to basolateral side in human Caco-2 cells; assay type: ADME, cell-based; in short: as §5
[35] = system: CCRF-CEM; experiment: Induction of apoptosis in human CCRF-CEM cells assessed as viable cells at 5 time IC50 incubated for 24 hrs by Annexin V and propidium iodide staining based flow cytometry analysis (reference value: 98%); assay type: functional
[36] = Stability in human plasma assessed as compound remaining measured 30 mins by RF-MS analysis; assay type: ADME, cell-free; details: read-out: Stability; in short: as §4
[37] = system: CCRF-CEM; experiment: Induction of apoptosis in human CCRF-CEM cells assessed as early apoptotic cells at 5 time IC50 incubated for 24 hrs by Annexin V and propidium iodide staining based flow cytometry analysis (reference value: 1.4%); assay type: functional
[38] = Apparent permeability of the compound across apical to basolateral side in MDCK-MDR1 cells assessed as compound recovery at 10 uM incubated for 1 hr by RF-MS analysis; assay type: ADME, cell-based, Canis lupus familiaris; details: dog, read-out: Activity; in short: as §5
[39] = Stability in human plasma assessed as compound remaining measured 15 mins by RF-MS analysis; assay type: ADME, cell-free; details: read-out: Stability; in short: as §4

remaining at 0.25 h [2]	remaining at 0.5 h [5]	remaining at 2 h [10]	Papp [11]	remaining at 1 h [12]	Papp at 1 h, 10 µM [13]	remaining at 1 h [14]	recovery [18]	SMILES	IC50 [1]	Activity [3]	IC50 [4]	IC50 at 72 h [6]	Activity [7]	IC50 [8]	Activity [15]	IC50 [16]	IC50 at 72 h [17]	Activity [19]	IC50 [20]	Activity [21]	other results
100%	86%	93.6%	0.04 ×10⁻⁶ cm/s	70%	0.14 ×10⁻⁶ cm/s	102%	104%	C=C(C)[C@@H]1CC[C@]2(C(=O)O)CC[C@]3(C)[C@H](CC[C@@H]4[C@@]5(C)Cc6c(C(F)(F)F)cc(=O)oc6C(C)(C)[C@@H]5CC[C@]43C)[C@@H]12	13 µM	0%	18 µM	28 µM	Active	7.8 µM	90.9%	15 µM	> 50 µM	Active	4 µM	0.1%	Activity [9]: Active; Activity [22]: Active; Activity [23]: Active; IC50 [24]: 10 µM; Activity [25]: 4.4%; fraction unbound at 10 µM [26]: 0.135; efflux ratio [27]: 26; Activity [28]: 31.5%; Activity [29]: 3.7%; Activity [30]: 30.2%; IC50 [31]: 16 µM; IC50 [32]: 22 µM; Activity [33]: 5.3%; efflux ratio [34]: 28.4; Activity [35]: 51.2%; remaining at 0.5 h [36]: 99.2%; Activity [37]: 17.3%; recovery at 1 h, 10 µM [38]: 70.7%; remaining at 0.25 h [39]: 99.9%
82%	64%	94.2%	0.12 ×10⁻⁶ cm/s	45%	0.33 ×10⁻⁶ cm/s	102%	69.2%	C[C@H]1[C@H](C)CC[C@]2(C(=O)O)CC[C@]3(C)C(=CC[C@@H]4[C@@]5(C)CC6=C(C7C(=O)N(c8ccccc8)C(=O)C7C=C6C(F)(F)F)C(C)(C)[C@@H]5CC[C@]43C)[C@H]12 (stereo partly specified)	13 µM	0%	19 µM	> 50 µM	Active	> 50 µM	93.6%	12 µM	10 µM	Active	4.3 µM	0%	Activity [23]: Active; IC50 [24]: 23 µM; Activity [25]: 0.6%; fraction unbound at 10 µM [26]: 0.292; efflux ratio [27]: 8.17; Activity [28]: 6.9%; Activity [29]: 2.8%; Activity [30]: 11.8%; IC50 [31]: 18 µM; IC50 [32]: 21 µM; Activity [33]: 3.6%; efflux ratio [34]: 41.8; Activity [35]: 82.2%; remaining at 0.5 h [36]: 99.6%; Activity [37]: 10.9%; recovery at 1 h, 10 µM [38]: 60.5%; remaining at 0.25 h [39]: 102%
